Reference: ChEMBL document CHEMBL4406804, “Discovery of a Potent Steroidal Glucocorticoid Receptor Antagonist with Enhanced Selectivity against the Progesterone and Androgen Receptors (OP-3633)” (J Med Chem, 2019)
≈ marks a conversion by molar mass, not a printed value. Calls of active or inactive are those of the source. No cut-off for these calls is given here.

Legend:
[1] = Solubility of compound in fasted state simulated gastric fluid at pH 1.2; format: physicochemical
[2] = Solubility of compound in fasted state simulated intestinal fluid at pH 6.5; format: physicochemical
[3] = Solubility of compound in PBS at pH 7.4; format: physicochemical
[4] = target: T1, Androgen receptor (Homo sapiens, UniProt P10275); assay: Antagonist activity at human androgen receptor in human LNCAP cells harboring firefly luciferase gene after 20 hrs by One-Glo luciferase reporter gene assay; format: cell-based
T1 sequence (P10275 whole entry): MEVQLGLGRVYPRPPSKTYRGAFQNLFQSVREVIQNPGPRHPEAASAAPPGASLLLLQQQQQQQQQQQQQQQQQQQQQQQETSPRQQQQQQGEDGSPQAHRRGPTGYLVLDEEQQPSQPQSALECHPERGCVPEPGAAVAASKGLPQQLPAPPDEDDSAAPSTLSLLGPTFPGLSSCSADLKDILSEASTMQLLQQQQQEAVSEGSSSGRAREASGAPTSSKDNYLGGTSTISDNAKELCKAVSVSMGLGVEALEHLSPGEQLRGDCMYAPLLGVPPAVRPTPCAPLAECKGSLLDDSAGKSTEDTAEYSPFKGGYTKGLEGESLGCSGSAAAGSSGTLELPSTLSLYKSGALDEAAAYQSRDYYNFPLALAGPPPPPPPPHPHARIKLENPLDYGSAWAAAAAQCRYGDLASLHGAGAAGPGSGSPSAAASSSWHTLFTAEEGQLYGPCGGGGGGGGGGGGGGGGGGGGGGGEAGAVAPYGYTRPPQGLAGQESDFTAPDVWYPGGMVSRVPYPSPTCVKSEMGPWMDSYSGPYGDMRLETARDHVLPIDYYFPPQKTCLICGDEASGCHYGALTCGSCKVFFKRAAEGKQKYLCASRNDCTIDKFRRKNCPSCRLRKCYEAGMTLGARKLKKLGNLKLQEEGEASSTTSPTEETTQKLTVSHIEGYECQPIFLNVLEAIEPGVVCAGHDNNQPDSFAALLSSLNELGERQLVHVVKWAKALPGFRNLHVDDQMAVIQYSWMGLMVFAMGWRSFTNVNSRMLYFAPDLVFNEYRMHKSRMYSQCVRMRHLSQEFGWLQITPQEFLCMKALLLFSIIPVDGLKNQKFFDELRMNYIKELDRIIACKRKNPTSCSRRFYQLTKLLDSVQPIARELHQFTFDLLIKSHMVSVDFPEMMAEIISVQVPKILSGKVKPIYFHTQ
Outline: (§1)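 Cell-based luciferase reporter assays for GR, AR and PR, run in agonist and antagonist modes. Potency and Emax are averages of at least two determinations, reported with SD.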

[5] = target: T2, Progesterone receptor (Homo sapiens) (UniProt P06401); assay: Agonist activity at human progesterone receptor expressed in CHO-K1 cells harboring firefly luciferase gene after 20 hrs by One-Glo luciferase reporter gene assay; format: cell-based; outline: as §1
T2 sequence (whole entry): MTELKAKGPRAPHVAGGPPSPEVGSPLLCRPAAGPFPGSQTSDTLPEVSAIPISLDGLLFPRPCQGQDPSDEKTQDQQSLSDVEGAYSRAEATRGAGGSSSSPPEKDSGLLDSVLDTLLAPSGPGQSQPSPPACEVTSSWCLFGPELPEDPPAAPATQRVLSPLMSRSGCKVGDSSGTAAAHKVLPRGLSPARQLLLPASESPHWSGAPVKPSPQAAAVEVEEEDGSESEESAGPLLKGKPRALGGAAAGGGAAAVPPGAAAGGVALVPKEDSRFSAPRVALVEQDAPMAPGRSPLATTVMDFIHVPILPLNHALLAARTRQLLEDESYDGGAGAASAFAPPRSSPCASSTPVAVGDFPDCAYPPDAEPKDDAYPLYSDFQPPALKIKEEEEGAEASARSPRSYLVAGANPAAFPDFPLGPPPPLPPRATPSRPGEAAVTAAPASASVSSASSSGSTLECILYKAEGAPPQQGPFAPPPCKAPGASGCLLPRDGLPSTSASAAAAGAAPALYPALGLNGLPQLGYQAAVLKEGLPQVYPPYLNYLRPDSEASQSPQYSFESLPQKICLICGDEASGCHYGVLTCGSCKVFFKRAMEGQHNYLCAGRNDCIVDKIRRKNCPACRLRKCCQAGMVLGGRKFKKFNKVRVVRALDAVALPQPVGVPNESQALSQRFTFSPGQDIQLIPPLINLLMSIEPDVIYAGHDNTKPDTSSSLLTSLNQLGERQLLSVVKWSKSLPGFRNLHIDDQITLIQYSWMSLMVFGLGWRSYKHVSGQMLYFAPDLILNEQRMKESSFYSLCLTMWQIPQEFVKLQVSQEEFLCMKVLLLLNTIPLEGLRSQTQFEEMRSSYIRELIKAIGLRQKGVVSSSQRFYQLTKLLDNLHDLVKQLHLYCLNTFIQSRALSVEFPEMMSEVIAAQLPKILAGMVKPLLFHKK

[6] = target: CYP3A4 (Homo sapiens, UniProt P08684); assay: Inhibition of CYP3A4 (unknown origin) at 10 uM using midazolam as substrate relative to control; format: ADME; conditions: probe midazolam
[7] = target: T3, Progesterone receptor (Homo sapiens, UniProt P06401); assay: Antagonist activity at human progesterone receptor expressed in CHO-K1 cells harboring firefly luciferase gene after 20 hrs by One-Glo luciferase reporter gene assay; format: cell-based; outline: as §1
T3 sequence (P06401 whole entry): T2 sequence (whole entry)

[8] = target: T4, CYP2C8 (Homo sapiens, UniProt P10632); assay: Inhibition of CYP2C8 (unknown origin) at 10 uM using paclitaxel as substrate relative to control; format: ADME; conditions: probe paclitaxel
T4 sequence (P10632 whole entry): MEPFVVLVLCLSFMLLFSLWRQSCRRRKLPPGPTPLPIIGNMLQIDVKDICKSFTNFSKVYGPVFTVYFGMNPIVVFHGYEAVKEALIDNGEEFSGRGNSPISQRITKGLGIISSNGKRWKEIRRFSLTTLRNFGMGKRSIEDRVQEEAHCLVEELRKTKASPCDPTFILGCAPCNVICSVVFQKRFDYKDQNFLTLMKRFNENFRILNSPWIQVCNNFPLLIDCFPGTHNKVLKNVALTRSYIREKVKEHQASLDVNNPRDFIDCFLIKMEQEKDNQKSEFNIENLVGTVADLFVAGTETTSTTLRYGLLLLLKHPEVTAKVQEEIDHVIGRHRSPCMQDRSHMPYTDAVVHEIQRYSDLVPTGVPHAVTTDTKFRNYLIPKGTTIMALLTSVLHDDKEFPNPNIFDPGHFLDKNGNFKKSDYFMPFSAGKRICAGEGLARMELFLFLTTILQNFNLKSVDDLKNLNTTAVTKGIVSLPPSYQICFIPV

[9] = target: T1, Androgen receptor; assay: Agonist activity at human androgen receptor in human LNCAP cells harboring firefly luciferase gene after 20 hrs by One-Glo luciferase reporter gene assay relative to mifepristone; format: cell-based; outline: as §1
[10] = target: T5, Glucocorticoid receptor (Homo sapiens, UniProt P04150); assay: Antagonist activity at human glucocorticoid receptor expressed in CHO-K1 cells harboring firefly luciferase gene after 20 hrs by One-Glo luciferase reporter gene assay; format: cell-based
T5 sequence (P04150 whole entry): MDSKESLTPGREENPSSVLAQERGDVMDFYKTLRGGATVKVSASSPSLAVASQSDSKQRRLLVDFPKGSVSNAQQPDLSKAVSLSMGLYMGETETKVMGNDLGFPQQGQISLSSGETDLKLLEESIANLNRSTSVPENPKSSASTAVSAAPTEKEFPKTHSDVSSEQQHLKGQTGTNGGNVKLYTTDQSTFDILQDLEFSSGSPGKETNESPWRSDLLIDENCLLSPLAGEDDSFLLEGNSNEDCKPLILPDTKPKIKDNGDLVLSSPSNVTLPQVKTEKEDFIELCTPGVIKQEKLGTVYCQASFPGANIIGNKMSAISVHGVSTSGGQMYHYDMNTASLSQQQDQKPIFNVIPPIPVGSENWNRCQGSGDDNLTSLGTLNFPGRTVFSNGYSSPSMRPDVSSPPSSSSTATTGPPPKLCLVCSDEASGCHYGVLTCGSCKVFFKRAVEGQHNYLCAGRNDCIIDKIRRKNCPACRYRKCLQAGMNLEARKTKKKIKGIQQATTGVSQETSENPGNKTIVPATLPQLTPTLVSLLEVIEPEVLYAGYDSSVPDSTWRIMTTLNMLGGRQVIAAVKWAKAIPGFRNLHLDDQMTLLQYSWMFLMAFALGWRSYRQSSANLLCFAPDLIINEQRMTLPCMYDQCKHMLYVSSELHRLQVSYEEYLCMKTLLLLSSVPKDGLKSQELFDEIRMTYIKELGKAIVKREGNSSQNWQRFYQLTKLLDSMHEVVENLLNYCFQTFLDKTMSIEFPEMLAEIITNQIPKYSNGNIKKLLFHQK

[11] = target: T1, Androgen receptor; assay: Agonist activity at human androgen receptor in human LNCAP cells harboring firefly luciferase gene after 20 hrs by One-Glo luciferase reporter gene assay; format: cell-based
[12] = target: T6, Glucocorticoid receptor (Homo sapiens) (UniProt P04150); assay: Antagonist activity at human glucocorticoid receptor expressed in CHO-K1 cells harboring firefly luciferase gene assessed as inhibition of glucocorticoid receptor activity at 0.01 to 10000 nM after 20 hrs by One-Glo luciferase reporter gene assay relative to mifepristone; format: cell-based; design: scale not given: the % may be the effect or the level left; outline: as §1
T6 sequence (whole entry): T5 sequence (P04150 whole entry)

[13] = organism: Homo sapiens; assay: Selectivity ratio, ratio of IC50 for human androgen receptor in human LNCAP cells to IC50 for human glucocorticoid receptor expressed in CHO-K1 cells harboring firefly luciferase gene; format: cell-based
[14] = target: T5, Glucocorticoid receptor; assay: Antagonist activity at human glucocorticoid receptor expressed in CHO-K1 cells assessed as inhibition of glucocorticoid receptor-dexamethasone coactivator protein-protein interaction incubated for 24 hrs by bioluminescence assay; format: cell-based
[15] = target: T5, Glucocorticoid receptor; assay: Displacement of fluormone tracer from full length human recombinant glucocorticoid receptor expressed in baculovirus expression system incubated for 2 hrs by competitive fluorescence polarization binding assay

CYP3A4, sequence (P08684 whole entry): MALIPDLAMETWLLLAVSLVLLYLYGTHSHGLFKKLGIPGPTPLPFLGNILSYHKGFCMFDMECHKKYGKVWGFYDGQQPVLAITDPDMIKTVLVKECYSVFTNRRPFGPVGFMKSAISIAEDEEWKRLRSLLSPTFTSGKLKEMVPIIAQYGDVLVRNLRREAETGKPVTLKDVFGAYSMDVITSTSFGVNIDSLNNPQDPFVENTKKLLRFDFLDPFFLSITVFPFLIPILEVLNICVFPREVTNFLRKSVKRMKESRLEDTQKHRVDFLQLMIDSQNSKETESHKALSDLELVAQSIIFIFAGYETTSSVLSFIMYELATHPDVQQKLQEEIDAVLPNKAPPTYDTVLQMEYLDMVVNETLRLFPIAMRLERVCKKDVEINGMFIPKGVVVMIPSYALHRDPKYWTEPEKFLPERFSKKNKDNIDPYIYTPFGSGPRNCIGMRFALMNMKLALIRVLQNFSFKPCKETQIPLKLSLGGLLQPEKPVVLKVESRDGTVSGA

solubility [1] | solubility [2] | solubility [3] | IC50 [14] | IC50 [15] | Compound | IC50 [4] | agonist activity [5] | inhibition at 10 µM [6] | IC50 [7] | inhibition at 10 µM [8] | Emax at 20 h [9] | IC50 [10] | EC50 [11] | Activity [12] | Ratio [13]
> 1160 µM | 5.4 µM (≈ 2.32 µg/mL) | 3 µM (≈ 1.29 µg/mL) | – | – | CC#C[C@]1(O)CC[C@H]2[C@@H]3CCC4=CC(=O)CCC4=C3[C@@H](c3ccc(N(C)C)cc3)C[C@@]21C [MIFEPRISTONE] | – | – | – | – | – | – | – | – | – | –
– | – | – | – | – | CN(C)c1ccc([C@H]2C[C@@]3(C)[C@@H](CC[C@@]3(O)C#CC(C)(C)C)[C@@H]3CCC4=CC(=O)CC[C@]4(C)[C@H]32)cc1 | > 5 µM | inactive | 71% | 2.49 µM | 84% | 7.4% | 0.0336 µM | > 2.5 µM | 100% | 70
– | – | – | – | – | CN(C)c1ccc([C@H]2C[C@@]3(C)[C@@H](CC[C@@]3(O)C#CC3CC3)[C@@H]3CCC4=CC(=O)CC[C@]4(C)[C@H]32)cc1 | 1.45 µM | inactive | 53% | 1.49 µM | 70% | 5.4% | 0.0285 µM | > 2.5 µM | 100% | –
– | – | – | 0.0075 µM | 0.008 µM | CN(C)c1ccc([C@H]2C[C@@]3(C)[C@@H](CC[C@@]3(O)C#CC(C)(C)C)[C@@H]3CCC4=CC(=O)CCC4=C32)cc1 | 0.129 µM | inactive | – | 0.0144 µM | – | – | – | – | 100% | 10 to 30
– | – | – | – | – | CC(C)(C)C#C[C@]1(O)CC[C@H]2[C@@H]3CCC4=CC(=O)CC[C@@H]4[C@H]3[C@@H](c3ccc(N4CCN(S(C)(=O)=O)CC4)cc3)C[C@@]21C | 0.359 µM | inactive | – | 0.0046 µM | – | 18.1% | 0.0122 µM | > 2.5 µM | 100% | 10 to 30
